# An excerpt weighted towards active compounds, which were near 0.77% of everything screened.
# Rad51 HR inh – Rad51 (human) homologous recombination inhibition | inhibition, % at 10 µM | hRad51 DNA strand exchange, fluorescence dequenching | AID 1385 | 200,000 tested, 0.085% active | Q06609;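 active = inhibition above 40% at the single screening dose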
#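 Test system: preformed human Rad51 ssDNA filaments; also added: Donor/quencher-labelled 47-bp dsDNA substrate; doses: 10 µM final, single point; times: 37 °C 15-min filament assembly, 30-min compound preincubation, 15-min exchange; detection: FRET fluorescence dequenching, excitation 485 nm, emission 520 nm; read-out basis: Fluorescence-based percent inhibition, control- and blank-normalised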
# ABCG2 block – inhibitors of human ABCG2 transporter, ABCB1 counter-screen. IgMXP3 cells, JC-1 efflux, flow cytometry. inhibition, % at 6.6 µM. 190,000 tested, 0.1% active;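 active = inhibition above 80%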
#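 Assay system – ABCG2 IgMXP3 and barcoded ABCB1 CCRF-Adr cell mix · Input – 3 million cells/mL in well · Reagent – JC-1 fluorescent substrate · Compound – single test compound dose, 6.6 µM final · Timing – 10 min exposure at 25 °C with rotation, no wash · Detection – flow cytometry of retained JC-1 fluorescence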
# HMGR II inh – blocks class II HMG-CoA reductase of Enterococcus faecalis; AID 1066; purified E. faecalis HMGR, NADPH absorbance 340 nm kinetic; inhibition, % at 10 µM; 190,000 tested, 0.41% active;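 active = inhibition above a set limit, the median over all tested compounds plus 3 SD, cut at about 9.5% in these data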;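 note: enzyme runs in reverse so mevalonate oxidation gives rising NADPH absorbance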
# Furin inh – inhibitors of human furin; 220,000 tested, 0.061% active; purified furin, fluorogenic substrate cleavage; inhibition, % at 20 µM or 30 µM; in the data active = inhibition above about 25%
# PERK inhibitor – blocks human PERK kinase. Q9NZJ5. CHO PERK-DD fusion, SEAP luminescence translation reporter. inhibition, % at 5.6 µM. 220,000 tested, 0.17% active;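 active = inhibition above the mean inhibition of all tested compounds plus 3 SD, set separately per screening campaign, cut at about 2.9% in these data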;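 note: PERK kinase domain activated by AP20187 dimerizer at 100 nM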
# Target sequence (Q9NZJ5 whole entry, looked up, the tested form may be a part): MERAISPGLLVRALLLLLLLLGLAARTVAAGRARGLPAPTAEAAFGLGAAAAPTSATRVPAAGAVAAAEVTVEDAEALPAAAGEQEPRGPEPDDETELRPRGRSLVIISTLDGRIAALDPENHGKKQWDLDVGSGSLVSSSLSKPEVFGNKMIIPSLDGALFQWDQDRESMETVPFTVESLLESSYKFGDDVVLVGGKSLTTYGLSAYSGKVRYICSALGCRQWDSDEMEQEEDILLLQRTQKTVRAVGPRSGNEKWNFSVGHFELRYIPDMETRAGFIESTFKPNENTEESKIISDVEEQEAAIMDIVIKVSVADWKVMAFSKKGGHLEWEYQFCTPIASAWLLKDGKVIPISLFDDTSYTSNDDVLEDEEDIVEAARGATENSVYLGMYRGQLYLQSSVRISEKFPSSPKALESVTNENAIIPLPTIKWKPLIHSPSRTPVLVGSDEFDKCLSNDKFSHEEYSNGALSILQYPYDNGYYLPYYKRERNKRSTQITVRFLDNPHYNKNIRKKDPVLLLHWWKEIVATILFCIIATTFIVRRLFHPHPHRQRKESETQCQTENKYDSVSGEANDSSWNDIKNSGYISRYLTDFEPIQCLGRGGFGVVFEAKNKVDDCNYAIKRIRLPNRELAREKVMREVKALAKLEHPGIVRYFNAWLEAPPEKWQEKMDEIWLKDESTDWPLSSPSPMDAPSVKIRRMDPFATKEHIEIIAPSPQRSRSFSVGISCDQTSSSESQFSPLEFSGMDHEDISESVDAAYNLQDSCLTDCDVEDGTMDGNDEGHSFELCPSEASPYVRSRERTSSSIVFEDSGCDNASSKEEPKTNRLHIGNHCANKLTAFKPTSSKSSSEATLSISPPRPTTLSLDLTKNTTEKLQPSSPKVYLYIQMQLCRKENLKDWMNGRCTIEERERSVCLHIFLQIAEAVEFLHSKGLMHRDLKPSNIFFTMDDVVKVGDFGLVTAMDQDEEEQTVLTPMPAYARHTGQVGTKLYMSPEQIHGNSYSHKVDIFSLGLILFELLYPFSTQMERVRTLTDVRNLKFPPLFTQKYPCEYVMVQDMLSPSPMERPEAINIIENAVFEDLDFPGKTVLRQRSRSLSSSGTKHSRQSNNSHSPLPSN
# ABCB1 inh – blocks JC-1 efflux by human ABCB1 transporter. P08183. CCRF-Adr cells, flow cytometry. inhibition, % at 6.6 µM. 190,000 tested, 0.067% active; in the data active = inhibition above about 40%;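 note: higher value means more JC-1 retained so stronger ABCB1 efflux block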
# ABCB1 single pt – inhibits human ABCB1 efflux, confirmed at single point; CCRF-Adr cells, JC-1 efflux, flow cytometry; AID 1451; shares compounds with ABCG2 block; 270 tested, 7% active; inhibition, % at 6.6 µM;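 active = inhibition of pump activity above 50%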
# ABCG2 single pt – inhibits human ABCG2 efflux, confirmed at single point; shares compounds with ABCG2 block; IgMXP3 cells, JC-1 efflux, flow cytometry; inhibition, % at 6.6 µM; 270 tested, 6% active; AID 1453;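 active = inhibition above 50%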
# IgMXP3 fluor – counter-screen for ABCG2 inhibitors: compound fluorescence in IgMXP3 cells; AID 1480; shares compounds with ABCG2 block; compound autofluorescence 488/530 nm, flow; hits give high values; 270 tested, 30% active; fluorescence at 6.6 µM;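 active = fluorescence in ABCG2-expressing cells above the plate's control-well mean plus 3 SD, cut at about 15 in these data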
# CCRF autofluor – CCRF-Adr autofluorescence flag for ABCB1 confirmation | AID 1483 | fluorescence at 6.6 µM | 270 tested, 30% active | CCRF-Adr cells, compound autofluorescence 488/530 nm, flow cytometry; hits give high values | shares compounds with ABCG2 block;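 active = fluorescence beyond the plate control mean plus 3 SD, with a fluorescence-to-maximum score over 2, cut at about 25 in these data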
# Numbers stand for hits; – = inactive; · = not tested or not shown.
SMILES,Rad51 HR inh,ABCG2 block,HMGR II inh,Furin inh,PERK inhibitor,ABCB1 inh,others
COc1ccc(C[C@@H]2c3cc(O)c(OC)cc3CCN2C)cc1O,–,–,20,–,–,–,
COc1ccc(N=Nc2c(O)[nH]c(=S)[nH]c2=O)cc1,–,–,–,–,–,–,
CCn1cc(/C=c2/sc3n(c2=O)C2c4ccccc4OC(C)(N=3)C2C(=O)OC)c(C)n1 (stereo not drawn),–,–,–,–,–,53,ABCB1 single pt=–;ABCG2 single pt=–;IgMXP3 fluor=18;CCRF autofluor=–
CN1CC[C@@H](c2ccc(F)cc2)[C@H](COc2ccc3c(c2)OCO3)C1,–,·,·,·,·,·,
CC(C)Oc1cccc(NC(=O)c2cccn(Cc3ccc4c(c3)OC(F)(F)O4)c2=O)c1,–,–,14,–,–,–,
CS(=O)(=O)c1ccc(C2=C(c3ccccc3)C(=O)OC2)cc1,–,·,·,·,·,·,
CNC(=O)O/N=C/c1nn(C(=O)C(C)(C)C)cc1Br,–,·,·,–,3.2,·,
Cc1nn(Cc2ccccc2)c(C)c1C(=O)O,–,–,–,–,–,–,
O=C(Nc1cccc(C(F)(F)F)c1)c1cccn(Cc2ccc3c(c2)OC(F)(F)O3)c1=O,–,–,–,–,–,–,
Cc1cccc(N/N=C(\C(N)=O)C2=NC(C)(C)Cc3ccccc32)c1,–,–,–,–,–,–,
CCCCNC(=S)N1CCn2cccc2C1c1cccnc1 (stereo not drawn),–,–,11,–,–,–,
Cc1cccc(N=Cc2c(O)n(-c3ccccc3C)c(=O)[nH]c2=O)c1,–,–,–,–,–,–,
CCCCC(CC)CNCC(O)c1ccccc1 (stereo not drawn),–,–,15,–,–,–,
COc1ccc(C(=O)C23CN4CN(CN(C4)C2)C3)cc1,–,–,–,–,–,–,
Cc1ccccc1-n1c(O)c(C=Nc2ccc(N(C)C)cc2)c(=O)[nH]c1=O,–,–,–,27,–,–,
O=c1oc2ccccc2c(O)c1[C@H]1c2ccc(O)cc2Oc2c1c(=O)oc1ccccc21,–,·,·,–,–,·,
COC(=O)C1=C(c2cc3ccccc3o2)C[C@@H]2CC[C@H]1N2C(=O)NCc1ccco1,–,·,·,·,·,·,
CC1=NN(c2ccccc2)C(=O)C1/C=C1/C(=O)NC(=O)N(c2cccc(C)c2)C1=O (stereo not drawn),–,–,–,–,–,–,
COc1ccc2nc(/N=C/c3c(O)n(-c4cccc(Cl)c4)c(=O)[nH]c3=O)sc2c1,–,–,–,–,2.9,–,
O=C(O)[C@@H]1C[C@H]1[C@@H](NP(=O)(c1ccccc1)c1ccccc1)c1ccccc1,–,–,21,–,–,–,
O=c1[nH]c(N2CCN(Cc3ccc4c(c3)OCO4)CC2)nc2c1CCC2,84,–,–,–,–,–,
CC(=O)CC(=O)C1C(=O)N(C)C(=O)N(C)C1=O,–,–,11,–,–,–,
COC(=O)C1=C(c2ccccc2)C[C@@H]2CC[C@H]1N2C(=O)NC1CCCCC1,–,·,·,·,·,·,
CNS(=O)(=O)c1ccc(N=Cc2c(O)n(-c3cccc(C)c3)c(=O)[nH]c2=O)cc1,·,–,–,–,–,–,
CC1=CC(C)C(COC(N)=O)(COC(N)=O)C(C)C1 (stereo not drawn),48,–,–,–,–,–,
SMILES,Rad51 HR inh,ABCG2 block,HMGR II inh,Furin inh,PERK inhibitor,ABCB1 inh,others
[N-]=[N+]=NC1C[C@H](n2ccc(=O)[nH]c2=O)O[C@@H]1CO (stereo partly drawn),–,–,–,–,–,–,
CC[N+](C)(CC)CCCCOc1ccc2c(c1)C(=O)c1cc(OCCCC[N+](C)(CC)CC)ccc1-2,42,·,·,–,–,·,
CCc1ccc(C(=O)C23CN4CN(CN(C4)C2)C3)cc1,–,–,12,–,–,–,
CSc1nc(N)c(N=Nc2ccc([As](=O)(O)O)cc2)c(=O)[nH]1,–,·,·,27,–,·,
Cc1cccc(N2C(=O)NC(=O)/C(=C\c3ccc4c(c3)CCCN4Cc3ccccc3)C2=O)c1,–,–,–,–,–,50,ABCB1 single pt=–;ABCG2 single pt=–;IgMXP3 fluor=14;CCRF autofluor=59
Cc1nn(Cc2ccccc2)c(C)c1C(=O)NCc1ccccc1F,44,–,–,–,–,–,
COC(=O)[C@H]1C[C@@H]1[C@H](NP(=O)(c1ccccc1)c1ccccc1)c1ccccc1,–,–,–,–,–,–,
Cc1cccc(-n2c(O)c(/C=C/C=Nc3ccccc3)c(=O)[nH]c2=O)c1,–,–,–,31,–,–,
CC[C@H]1CN2CC[C@@]3(C(=O)Nc4ccccc43)[C@@H]2C[C@@H]1/C(=C\OC)C(=O)OC,–,·,·,·,·,·,
CC1(C)CC[C@]2(C)CC[C@]3(C)C4C[C@@H]5OO[C@@]6(O5)C(CCCC6(C)C)[C@]4(C)CC[C@@]3(C)C2C1 (stereo partly drawn),–,·,·,·,·,·,
C=C1[C@@H](OC(C)=O)[C@]23C[C@@H]1[C@@H](OC(C)=O)CC2[C@]12C4C[C@H]3[C@H]1N(CC)C[C@]4(C)CC[C@@H]2O (stereo partly drawn),–,·,·,·,·,·,

# Bioassay records as filed in PubChem BioAssay.
